This is a sample that favours compounds with a hit; in the whole collection about 3.7% have one here.
KCNQ1 block – blocks the human KCNQ1 potassium channel; P51787; CHO-K1 KCNQ1, FluxOR thallium flux fluorescence; stronger effect = higher value; B-score at 10 µM; actives 1.3% (n = 310,000); AID 2642;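 active = compounds whose thallium flux B-score, printed positive for inhibition, exceeds three library SD while starting fluorescence stays within three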;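 note: channel opened by potassium depolarization with thallium stimulus after 20 min compound exposure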
Target sequence (P51787 whole entry, looked up): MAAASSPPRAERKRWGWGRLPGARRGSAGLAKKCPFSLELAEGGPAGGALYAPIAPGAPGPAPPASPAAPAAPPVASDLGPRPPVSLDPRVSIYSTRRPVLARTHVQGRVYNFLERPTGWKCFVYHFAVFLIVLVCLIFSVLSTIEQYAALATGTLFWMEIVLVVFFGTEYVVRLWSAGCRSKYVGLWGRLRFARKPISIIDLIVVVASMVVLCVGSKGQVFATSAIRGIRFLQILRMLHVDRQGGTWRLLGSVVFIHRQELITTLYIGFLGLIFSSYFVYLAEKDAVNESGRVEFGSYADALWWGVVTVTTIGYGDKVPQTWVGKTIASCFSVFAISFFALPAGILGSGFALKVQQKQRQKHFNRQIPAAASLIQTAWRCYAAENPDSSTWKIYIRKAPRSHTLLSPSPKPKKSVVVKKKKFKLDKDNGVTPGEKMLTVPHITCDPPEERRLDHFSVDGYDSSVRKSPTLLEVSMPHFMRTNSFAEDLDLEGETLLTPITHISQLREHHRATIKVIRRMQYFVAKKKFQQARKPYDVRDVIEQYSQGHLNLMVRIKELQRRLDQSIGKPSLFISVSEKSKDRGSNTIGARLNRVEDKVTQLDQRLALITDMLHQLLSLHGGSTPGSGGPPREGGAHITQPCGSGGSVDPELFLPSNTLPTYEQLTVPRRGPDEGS
Kir21 block – blocks the mouse Kir2.1 inward-rectifier potassium channel. P35561. actives 0.85% (n = 310,000). B-score at 10 µM. HEK293-Kir2.1, FluxOR thallium flux fluorescence; stronger effect = lower value. AID 1672;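 active = fluorescence ratio B-score at or below minus 3 SD of library scores, with starting-brightness B-score within 2 SD, cut at about -4.2 in these data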;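 note: channel flux triggered by added potassium and thallium sulfate stimulus; B-score of peak minus minimum fluorescence over baseline after thallium stimulus; more negative B-score means stronger Kir2.1 block with less thallium influx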
KCNK9 inh – inhibitors of human KCNK9 two-pore domain potassium channel | Q9NPC2 | HEK293 KCNK9, FluxOR thallium flux fluorescence; stronger effect = lower value | B-score at 10 µM | actives 1.2% (n = 310,000);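 active = ratio B-score over 3 SD below the library mean, with starting fluorescence within 5 SD of its mean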;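 note: negative B-score means less thallium flux so channel inhibition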
KCNQ1 pot – potentiators or activators of human KCNQ1 potassium channel; P51787; CHO-K1 KCNQ1, thallium flux FluxOR fluorescence; stronger effect = higher value; B-score at 10 µM; actives 0.35% (n = 310,000); AID 2648;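 active = fluorescence ratio B-score, a plate-corrected score, at least three library SD, with initial intensity B-score within 5 SD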
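assay system = KCNQ1-transfected CHO-K1 cells | medium = assay buffer with matched DMSO | probe or stimulus = depolarizing K+/Tl+ stimulus, K2SO4 and Tl2SO4 each 12.5 mM in 5x stock | dosing = single dose | incubation = dye 90 min, compound 20 min, room temperature | detection = kinetic FluxOR fluorescence, 10 s baseline plus 110 s post-stimulus | evaluation = ratio B score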
KCNK3 block – human KCNK3 channel inhibition, primary screen; O14649; actives 0.84% (n = 340,000); CHO-KCNK3 thallium flux, FluxOR fluorescence; stronger effect = lower value; B-score at 10 µM;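 active = B-score under library mean minus 4 SD, starting fluorescence ratio at most library mean plus 5 SD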;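 note: more negative B-score means stronger inhibition of thallium flux through KCNK3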
hERG rescue – compounds protecting human hERG from proarrhythmic drug block. Q12809. actives 0.51% (n = 310,000). activation (rescue from dofetilide block), less the hit threshold, % at 10 µM. CHO-hERG, FluxOR thallium flux, dofetilide IC70 present;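 active = activation above the mean of controls blocked by dofetilide plus 5 SD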;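 note: thallium influx through hERG after potassium depolarization seen as dye fluorescence rise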
Active calls of the source: *.

How did O=c1c2cccnc2n(-c2ccccc2)n1Cc1ccc(Cl)cc1 do in these assays?
KCNQ1 block: inactive; Kir21 block: 0; KCNK9 inh: inactive; KCNQ1 pot: 14*; KCNK3 block: inactive; hERG rescue: -8

Results for COc1ccc(NC(=O)C(=O)N2N=C(C(C)C)CC2(O)C(F)(F)F)cc1 (configuration not stated) ?
KCNQ1 block: 6*; Kir21 block: -1.1; KCNK9 inh: inactive; KCNQ1 pot: inactive; KCNK3 block: inactive; hERG rescue: 2

How did CCOCCCN(C(=O)Cn1nnc(-c2ccc(C)o2)n1)C(C(=O)NC1CCCC1)c1ccc(C)o1 (configuration not stated) do in these assays?
KCNQ1 block: inactive; Kir21 block: -0.46; KCNK9 inh: inactive; KCNQ1 pot: inactive; KCNK3 block: inactive; hERG rescue: -10

What do the screens show for `Cc1cc(C)cc(C(=O)NC(CC(N)=O)c2ccc(N3CCN(c4ccccc4)CC3)c([N+](=O)[O-])c2)c1` (configuration not stated)?
KCNQ1 block: inactive; Kir21 block: 1.3; KCNK9 inh: inactive; KCNQ1 pot: inactive; KCNK3 block: inactive; hERG rescue: -4

Results for CC(=O)c1ccc(NC(=O)C(C)N(C)CC(=O)Nc2ccc(N3CCOCC3)cc2)cc1 (configuration not stated) ?
KCNQ1 block: inactive; Kir21 block: 1.2; KCNK9 inh: inactive; KCNQ1 pot: inactive; KCNK3 block: inactive; hERG rescue: 4.6*

How did CCOC(=O)c1c(-c2ccccc2)csc1NC(=O)c1nn(CC)cc1Br do in these assays?
KCNQ1 block: inactive; Kir21 block: 1.6; KCNK9 inh: inactive; KCNQ1 pot: inactive; KCNK3 block: inactive; hERG rescue: -10

What do the screens show for `CCOc1ccc(-n2cnc3sc(C)c(C)c3c2=O)cc1`?
KCNQ1 block: inactive; Kir21 block: -0.06; KCNK9 inh: inactive; KCNQ1 pot: inactive; KCNK3 block: inactive; hERG rescue: 5.6*

Results for ON=C1CCCCCCCC1 ?
KCNK3 block: inactive

What do the screens show for `COc1ccc(C(C(=O)NC(C)(C)C)N(C(=O)CNC(=O)c2cccs2)c2cccnc2)cc1OC` (configuration not stated)?
KCNQ1 block: inactive; Kir21 block: 0.01; KCNK9 inh: inactive; KCNQ1 pot: inactive; KCNK3 block: inactive; hERG rescue: -5

Results for Cc1cc(C)cc(OCC(=O)Nc2ccc(-n3cnnn3)cc2)c1 ?
KCNK3 block: inactive

Results for CN(C)c1nc(C#N)nc(N(C)C)n1 ?
KCNQ1 block: inactive; Kir21 block: -0.16; KCNK9 inh: inactive; KCNQ1 pot: inactive; KCNK3 block: inactive; hERG rescue: 10*

Results for O=C(COC(=O)c1ncc(Cl)c(Cl)c1Cl)Nc1ccccc1OC(F)F ?
KCNQ1 block: inactive; Kir21 block: 1.1; KCNK9 inh: inactive; KCNQ1 pot: inactive; KCNK3 block: inactive; hERG rescue: -14

Results for Cc1cccc(-n2ncc3c(N4CC(C)CC(C)C4)ncnc32)c1 (configuration not stated) ?
KCNQ1 block: inactive; Kir21 block: 0.67; KCNK9 inh: -7.1*; KCNQ1 pot: inactive; KCNK3 block: inactive; hERG rescue: -9

Results for CCCC1CC(C(=O)Nc2ccccc2)C(=O)O1 (configuration not stated) ?
KCNQ1 block: inactive; Kir21 block: -0.03; KCNK9 inh: inactive; KCNQ1 pot: inactive; KCNK3 block: inactive; hERG rescue: -5

Results for Cc1ccc(S(=O)(=O)NCC(c2ccco2)N2CCc3ccccc3C2)cc1 (configuration not stated) ?
KCNQ1 block: inactive; Kir21 block: -0.48; KCNK9 inh: inactive; KCNQ1 pot: inactive; KCNK3 block: inactive; hERG rescue: -7

Results for C#CCOCCOCCOCCNc1nc(N2CCN(C(=O)C([C@@H](C)CC)n3cc(C(N)Cc4ccc(O)cc4)nn3)CC2)nc(N2CCN(C(=O)[C@H](CCC(=O)O)n3cc(C(N)CC(C)C)nn3)CC2)n1 (some centres not stated) ?
KCNQ1 block: inactive; Kir21 block: -0.6; KCNK9 inh: inactive; KCNQ1 pot: 24*; KCNK3 block: inactive; hERG rescue: -5

How did CCN(CC(=O)Nc1c(F)cccc1F)C(=O)c1ccc2c(c1)OCO2 do in these assays?
KCNK3 block: inactive

How did Cc1cccc(NC(=S)N/N=C2\CC(C)(C)Oc3ccc(O)cc32)c1 do in these assays?
KCNQ1 block: inactive; Kir21 block: -0.88; KCNK9 inh: inactive; KCNQ1 pot: inactive; KCNK3 block: inactive; hERG rescue: 6.5*

Results for CCCCNc1c(-c2cccc(-c3ccc(OC)cc3)c2)nc2ccc(C)cn12 ?
KCNQ1 block: 7*; Kir21 block: 0.19; KCNK9 inh: inactive; KCNQ1 pot: inactive; KCNK3 block: inactive; hERG rescue: -35

How did CN(C)C(CNC(=O)c1ccc(C(=O)c2ccccc2)cc1)c1ccccc1 (configuration not stated) do in these assays?
KCNQ1 block: inactive; Kir21 block: -2.1; KCNK9 inh: inactive; KCNQ1 pot: inactive; KCNK3 block: inactive; hERG rescue: -5

What do the screens show for `CN(Cc1ccccc1)C1=CC(=[N+]2CCCC2)CC(C)(C)C1`?
KCNQ1 block: 10*; Kir21 block: 0.51; KCNK9 inh: inactive; KCNQ1 pot: inactive; KCNK3 block: inactive; hERG rescue: -23

How did Cc1ccc(S(=O)(=O)Nc2ccccc2C(O)c2ccccc2)cc1 (configuration not stated) do in these assays?
KCNQ1 block: inactive; Kir21 block: -5*; KCNK9 inh: inactive; KCNQ1 pot: inactive; KCNK3 block: inactive; hERG rescue: -13

Results for Cc1ccc(-c2csc(N=C(N)N)n2)c(C)c1 ?
KCNQ1 block: inactive; Kir21 block: -8.3*; KCNK9 inh: inactive; KCNQ1 pot: inactive; KCNK3 block: inactive; hERG rescue: -15

How did O=c1c2ccccc2c(-c2ccccc2)nn1-c1cc(Cl)ccc1[N+](=O)[O-] do in these assays?
KCNK3 block: inactive

How did Cc1ccc(C)c(Cc2c(C)nc3c(C(=O)NCc4ccc5c(c4)OCO5)cnn3c2C)c1 do in these assays?
KCNQ1 block: inactive; Kir21 block: 0.27; KCNK9 inh: -7.8*; KCNQ1 pot: inactive; hERG rescue: -10

What do the screens show for `Cc1cccc(NS(=O)(=O)c2ccc(C)c(C(=O)NCCCN3CCOCC3)c2)c1`?
KCNK3 block: inactive

What do the screens show for `S=C(NCCc1ccccc1)N1CCn2cccc2C1c1cccnc1` (configuration not stated)?
KCNQ1 block: inactive; Kir21 block: 0.17; KCNK9 inh: inactive; KCNQ1 pot: 15*; KCNK3 block: inactive; hERG rescue: -12

How did O=C(Nn1c(O)c(C=C2N=c3ccccc3=N2)sc1=S)c1cccc(Cl)c1 do in these assays?
KCNQ1 block: inactive; Kir21 block: -0.53; KCNK9 inh: inactive; KCNQ1 pot: inactive; KCNK3 block: inactive; hERG rescue: 12*

Results for CC(NC(=O)CC1CCCCC1)c1ccccc1 (configuration not stated) ?
KCNQ1 block: inactive; Kir21 block: -0.1; KCNK9 inh: inactive; KCNQ1 pot: inactive; KCNK3 block: inactive; hERG rescue: -5

What do the screens show for `C/C(=N\Nc1nc2ccccc2[nH]1)c1ccc(Cl)s1`?
KCNQ1 block: inactive; Kir21 block: 1.4; KCNK9 inh: inactive; KCNQ1 pot: 11*; KCNK3 block: inactive; hERG rescue: -8

How did COc1ccc(S(=O)(=O)NCC(=O)NCc2cc(=O)n(C)c(=O)n2C)cc1C do in these assays?
KCNQ1 block: inactive; Kir21 block: 0.06; KCNK9 inh: inactive; KCNQ1 pot: inactive; KCNK3 block: inactive; hERG rescue: -6

What do the screens show for `CC(C)CCNC(=O)C1(O)c2ccccc2NC(=O)N1c1ccc(Cl)cc1` (configuration not stated)?
KCNQ1 block: inactive; Kir21 block: -0.86; KCNK9 inh: inactive; KCNQ1 pot: inactive; KCNK3 block: inactive; hERG rescue: -9

Bioassay records as filed in PubChem.
